# In the library only some 3.7% were active in any assay of this set; here they are far more common.
# Furin inhibitor: human furin inhibition; P09958; purified furin, fluorogenic substrate cleavage; inhibition, % at 20 µM or 30 µM; 220,000 tested, 0.061% active; in the data active means inhibition above about 25%
# Target sequence (P09958 108-714 limits assumed): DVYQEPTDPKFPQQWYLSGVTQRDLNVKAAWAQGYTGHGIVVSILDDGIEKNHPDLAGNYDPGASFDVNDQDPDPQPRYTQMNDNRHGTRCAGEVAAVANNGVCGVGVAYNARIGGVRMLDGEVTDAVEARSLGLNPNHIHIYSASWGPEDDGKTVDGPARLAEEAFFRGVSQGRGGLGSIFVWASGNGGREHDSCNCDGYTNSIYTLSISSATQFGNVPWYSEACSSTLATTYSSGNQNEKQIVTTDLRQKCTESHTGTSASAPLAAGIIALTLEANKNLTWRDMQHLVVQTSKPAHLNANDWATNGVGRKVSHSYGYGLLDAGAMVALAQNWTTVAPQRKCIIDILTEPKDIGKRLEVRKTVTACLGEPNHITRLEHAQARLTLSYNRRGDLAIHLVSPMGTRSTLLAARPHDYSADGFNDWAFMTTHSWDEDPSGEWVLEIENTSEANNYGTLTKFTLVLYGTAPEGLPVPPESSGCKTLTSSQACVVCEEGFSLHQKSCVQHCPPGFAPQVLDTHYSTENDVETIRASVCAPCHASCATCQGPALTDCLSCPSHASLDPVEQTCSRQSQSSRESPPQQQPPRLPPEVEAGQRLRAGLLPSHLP
# NPY2 pot ag: potentiates or activates human NPY-Y2 receptor. 220,000 tested, 0.45% active. P49146. cells expressing NPY-Y2, potentiator/agonist read-out. activation, % at 3.6 µM; in the data active means activation above about 27%;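 further: cells stimulated with NPY near EC25 plus isoproterenol at EC100; 0% = vehicle plus submaximal agonist and 100% = vehicle plus saturating agonist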
# Cl transport mod: modulates chloride dependent transport by human KCC2. Q9H2X9. KCC2 cells, thallium flux FluoZin-2 fluorescence. B-score of Tl+ flux slope (higher = more flux/activation; lower = inhibition) at 10 µM. 190,000 tested, 2.2% active;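 active means thallium flux slope and its plate-corrected score both differing from the plate sample mean at a set confidence after two filtering rounds, in either direction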;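 further: slope of fluorescence scaled to starting intensity during 10 to 20 s after thallium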
# NPY-Y1 PAM-ag: potentiators or agonists of human neuropeptide Y receptor Y1; P25929; NPY-Y1 expressing cells, potentiator/agonist activation; activation, % at 3.6 µM; 220,000 tested, 0.37% active; in the data active means activation above about 33%, passing the limit was not always enough;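 further: cells stimulated with NPY at EC10 then isoproterenol at EC100; 0% = low agonist plus stimulus and 100% = saturating agonist plus stimulus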
# NPY-Y2 antag: NPY-Y2 (human) receptor antagonism | inhibition, % at 2.7 µM | NPY-Y2 expressing cells, antagonist mode | AID 793 | 140,000 tested, 0.99% active | P49146;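 further: 0% = vehicle with agonist challenge and 100% = reference antagonist with challenge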
# NPY-Y1 antag: NPY-Y1 (human) receptor antagonism. P25929. inhibition, % at 3.6 µM. HEK293-CNG Y1 cells, membrane potential fluorescence; NPY at EC95, then isoproterenol. 200,000 tested, 1% active;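 active means inhibition above the campaign mean inhibition of all tested compounds plus 3 SD, cut at about 20% in these data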;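 further: 0% = DMSO wells given NPY plus isoproterenol and 100% = isoproterenol alone without NPY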
#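 Assay system: HEK293 Y1/CNG channel cell line; Doses: single compound dose of 3.6 µM, 0.4% DMSO; Timing: dye 3 h, compound 60 min room temperature, stimulation 45 min; Technique: Membrane-potential fluorescent dye readout; Measure: % inhibition of NPY effect.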
# NPY-Y1 ant conf: human NPY-Y1 antagonism, confirmation; AID 1254; shares compounds with NPY-Y1 antag; HEK293-CNG NPY-Y1, membrane potential fluorescence, cAMP; NPY challenge against isoproterenol-raised cAMP; inhibition, % at 3.6 µM; 1,200 tested, 21% active; in the data active means inhibition above about 20%;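 further: 0% = vehicle with agonist plus stimulus and 100% = stimulus alone without agonist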
# NPY-Y2 antag ct: human NPY-Y2 antagonism in NPY-Y1 counter-screen | 1,200 tested, 28% active | AID 1255 | inhibition, % at 3.6 µM | shares compounds with NPY-Y1 antag | HEK293 NPY-Y2 CNG membrane potential fluorescence; cells given NPY, then isoproterenol;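 further: 0% = DMSO with agonist challenge and 100% = reference antagonist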
# * marks the source's active call; other numbers are inactive results; . = no result shown. Unless noted, no stated cut-off is given here; in the data, active means inhibition above about 17%; inactive means the rest.
SMILES,Furin inhibitor,NPY2 pot ag,Cl transport mod,NPY-Y1 PAM-ag,NPY-Y2 antag,NPY-Y1 antag,NPY-Y1 ant conf,NPY-Y2 antag ct
CCC(C)NC(=O)c1ccccc1NC(=O)c1ccc(CSc2ccc(C)cc2)cc1 (configuration not stated),-12,1,.,-30,1,-3,.,.
COC(=O)c1ccc(CSc2nc3c(cnn3-c3ccc(C)cc3)c(=O)[nH]2)o1,-13,-2,0.68,-29,10,27*,3,10
O=C(c1nc2ccccn2c1CN1CCCC(OCc2ccccc2)C1)N1CCCC1 (configuration not stated),-20,-18,-0.075,-19,.,24*,12,5
CCC(C)(C(=O)NC1CCCC1)N(Cc1ccco1)C(=O)c1ccc2c(c1)OCO2 (configuration not stated),-14,-20,.,0,14,37*,17,12
COc1ccc(NS(=O)(=O)c2ccc(/C=C/C(=O)O)cc2)cc1S(=O)(=O)N1CCOCC1,-28,-12,0.46,11,.,.,.,.
COC(=O)c1ccccc1NC(=O)c1ccc(COc2ccc(C)c(C)c2)o1,-7,5,-0.0027,-5,10,29*,10,12
CNC(=O)COC(=O)c1ccccc1Nc1ccccc1,-13,-6,0.12,0,.,-3,.,.
Cc1nc2c(C#N)c[nH]n2c(=O)c1CCO,-24,5,.,8,.,.,.,.
CCOC(=O)c1cnn(-c2nc(-c3ccccc3)cs2)c1C(F)(F)F,-30,-7,.,-21,4,20*,7,9
N#Cc1c(N2CCN(C(=O)c3ccccc3)CC2)nc(-c2ccccc2)c2c1CCCC2,-20,-8,.,-18,6,27*,17,11
Cn1cnnc1SCC(=O)c1cc2ccccc2o1,-28,6,0.8,14,.,63*,-2,-1
COc1ccccc1N1CCN(C(=O)C2c3ccccc3Oc3ccccc32)CC1,-7,4,.,2,14,23*,7,12
O=c1c2c(-c3ccccc3)csc2nc2c3ccccc3c(NCCN3CCOCC3)nn12,-47,-36,-0.87,-63,.,32*,27*,40*
CCOC(=O)CC1C(=O)NCCN1C(=O)c1cc2c(=O)n3ccccc3nc2s1 (configuration not stated),-122,-17,-1.4,-10,3,98*,1,3
c1ccc(-c2ccccc2OCCCCN2CCCCCC2)cc1,-11,-13,-1.9,-14,.,24*,9,11
COc1nccnc1NS(=O)(=O)c1ccc(NC(=O)c2cccc(C)c2)cc1,-24,4,.,7,.,5,.,.
CCn1c(=O)cc(SCC(=O)N2CCN(c3ccccc3F)CC2)c2ccccc21,-20,-70,-2.9,3,12,24*,14,12
CC(=O)Nc1ccc(NC(=S)NC(=O)c2cc3ccccc3o2)cc1,-3,0,0.1,14,11,0,.,.
CCCCNCCOc1ccccc1-c1ccccc1,-28,3,-0.32,-30,16,30*,15,12
CCc1nnc(NC(=O)c2cccnc2SC)s1,-17,-4,0.24,-2,.,1,.,.
O=C(C[n+]1cc(-c2ccccc2)n2c1CCCCC2)c1ccc(Br)cc1,-25,-9,.,-9,.,42*,22*,19*
COC(=O)c1ccc(Cn2cnc3c(cnn3-c3ccc(C)c(C)c3)c2=O)o1,-11,-17,0.67,-20,17,27*,12,9
Cc1cccc(C)c1NC(=O)c1c(-c2ccccc2)noc1C,-31,-2,.,15,2,-3,.,.
O=C(NCc1nc2ccccc2[nH]1)c1ccc(Cl)c(S(=O)(=O)N2CCCC2)c1,-24,-5,0.71,-16,1,-5,.,.
CCC(C)(C(=O)NC1CCCC1)N(Cc1ccco1)C(=O)Cc1cccs1 (configuration not stated),-29,-7,-0.31,-2,7,49*,22*,12
SMILES,Furin inhibitor,NPY2 pot ag,Cl transport mod,NPY-Y1 PAM-ag,NPY-Y2 antag,NPY-Y1 antag,NPY-Y1 ant conf,NPY-Y2 antag ct
O=C(NC(=S)Nc1ccc(S(=O)(=O)NC2CCCCC2)cc1)c1cccs1,-9,10,2,-7,2,-2,.,.
c1ccc(-c2nc(-n3ccnc3)nc(-n3ccnc3)n2)cc1,-12,21,-0.53,22,-2,-4,.,.
COc1cccc(-c2cc(C(=O)NCCCn3ccnc3)c3ccccc3n2)c1,2,-2,1.2,-1,3,10,.,.
O=C1C=C(NCc2ccc(Cl)c(Cl)c2)C2(CCCCC2)O1,-23,-6,-1,3,15,42*,10,7
CCOc1ccc(Oc2c(/C=N/NC(N)=O)c(C)nn2-c2ccccc2)cc1,-9,-19,-1.1,-49,4,14,.,.
CCOc1ccc(NS(=O)(=O)c2ccc3c(c2)CCN3C(=O)C2CCC2)cc1,-11,-9,.,-28,7,9,.,.
O=C(C1CC(c2ccc(F)cc2)=NO1)N1CCc2ccccc2C1 (configuration not stated),-13,-17,-0.77,-25,7,4,.,.
CC(O)CNc1nc2ccccc2n1CC(=O)NC12CC3CC(CC(C3)C1)C2 (configuration not stated),-27,-15,-0.69,-30,.,15,.,.
COc1cccc(N/C=C/c2onc(C)c2[N+](=O)[O-])c1,-11,-5,-0.0016,-15,.,5,.,.
O=C(NCc1ccccc1)c1noc2c1CCCC2,-7,15,0.8,-6,1,4,.,.
Cc1cc(NC(=O)c2ccccc2Cl)c(C(C)C)cc1O,-19,15,-1.3,16,1,-2,.,.
COc1nc(OC)nc(N2CCC(C(=O)Nc3cccc4ccccc34)CC2)n1,-27,-10,-1.7,-35,11,35*,13,14
CCCCN1C(=O)/C(=C/C=C2\Oc3ccccc3N2CC)SC1=S,-16,-4,-0.42,6,.,-2,.,.
COc1ccc(C(=O)Nc2cccc(C(=O)NCc3ccccc3)c2)cc1,-13,-5,-0.43,-4,.,6,.,.

# Bioassay records deposited in PubChem BioAssay by several laboratories.
